# In the library only some 6.6% were active in any assay of this set; here they are far more common.
# HER2 expr 66K = lowers expression of human Her2 kinase; P04626; SKBR-3 HER2 protein level, AlphaScreen, 18-24 h; stronger effect = lower value; HER2 level % of control, % at 10 µM; 65,000 tested, 0.69% active;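 active means HER2 level under 5% of the carrier-only control; inconclusive means no clear call, values can overlap the other calls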
# HEK293 NFkB inh = lowers PMA/ionomycin-induced NF-kB signal in HEK293 cells; HEK-293 NF-kB luciferase reporter, luminescence; 62,000 tested, 0.21% active; inhibition, % at 3 µM;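 active means inhibition above the mean of all tested compounds plus 3 SD, cut at about 40% in these data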
#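 Material: HEK-293 cells with stable firefly luciferase reporter driven by four HIV NF-kB elements / Also added: PMA plus ionomycin mix as NF-kB-activating stimulus / Compound dosing: 3 µM once, 0.30% DMSO / Times: 1 h pretreatment, 16 h stimulation, 37 °C / Signal: luminescence / Evaluation: per-plate % inhibition versus controls / Benchmarks: DMSO and 10 µM reference inhibitor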
# M1 agonist = agonists of M1 muscarinic receptor. CHO-M1 cells, Fluo-4 calcium fluorescence, agonist mode; stronger effect = higher value. B-score at 10 µM. 64,000 tested, 3% active. AID 626;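 active means fluorescence rise, raw or as B-score row- and column-corrected plate score, outside the 99.7% band of its plate's samples, either direction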
# BAP1 inh = blocks human BAP1 ubiquitin-AMC hydrolysis | Q92560 | recombinant BAP1, Ub-AMC hydrolysis fluorescence kinetic; stronger effect = lower value | calls only at 20 µM | 72,000 tested, 0.48% active;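 active means activity remaining at or below 50% of control, provided the compound also passes the data quality filters; inactive means the rest, including low values that fail the filters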
# Target sequence (Q92560 whole entry, looked up): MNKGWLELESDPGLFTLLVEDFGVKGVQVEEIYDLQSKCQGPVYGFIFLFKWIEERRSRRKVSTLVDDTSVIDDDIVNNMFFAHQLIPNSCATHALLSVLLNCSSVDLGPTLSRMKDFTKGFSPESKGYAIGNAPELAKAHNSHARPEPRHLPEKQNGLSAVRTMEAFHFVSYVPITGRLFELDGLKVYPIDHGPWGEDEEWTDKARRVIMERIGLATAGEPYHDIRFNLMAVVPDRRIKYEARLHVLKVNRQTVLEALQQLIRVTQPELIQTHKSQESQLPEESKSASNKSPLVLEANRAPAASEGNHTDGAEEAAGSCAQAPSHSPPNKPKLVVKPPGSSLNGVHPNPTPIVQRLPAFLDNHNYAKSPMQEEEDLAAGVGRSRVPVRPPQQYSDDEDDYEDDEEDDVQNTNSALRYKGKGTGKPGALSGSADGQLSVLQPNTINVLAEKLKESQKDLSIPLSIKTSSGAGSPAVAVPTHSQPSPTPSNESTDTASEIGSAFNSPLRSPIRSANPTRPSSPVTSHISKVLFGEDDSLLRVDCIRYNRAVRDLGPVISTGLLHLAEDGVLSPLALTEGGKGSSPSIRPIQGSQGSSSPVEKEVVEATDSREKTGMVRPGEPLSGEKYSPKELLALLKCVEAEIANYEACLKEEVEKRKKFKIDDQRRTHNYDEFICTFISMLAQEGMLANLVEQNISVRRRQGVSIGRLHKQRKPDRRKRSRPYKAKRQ
# JNK3 blocker = blocks human JNK3 kinase activity | P53779 | purified JNK3 kinase activity, HTS | AID 746 | inhibition, % at 8 µM | 60,000 tested, 0.61% active; in the data active means inhibition above about 17%
# M1 antagonist = M1 muscarinic receptor (rat) antagonism | P08482 | CHO-M1 cells, Fluo-4 calcium, ACh EC80 antagonist mode; stronger effect = lower value | B-score at 10 µM | 64,000 tested, 3.4% active | AID 628;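 active means calcium fluorescence response, raw or row-and-column corrected B-score, differing from the plate sample mean either way at a set confidence level, mostly lower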
# M1 ag confirm = confirmation of rat M1 muscarinic receptor agonists; AID 1488; 1,700 tested, 19% active; shares compounds with M1 agonist; CHO-M1 cells, Fluo-4 calcium fluorescence, agonist mode; actives lie on both sides; fluorescence change (max-min) at 10 µM;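 active means fluorescence change differs from the solvent-only DMSO control mean at a set confidence level in both duplicate runs; inconclusive means differs from solvent-only control mean in just one of two runs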;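 further: an EC20 dose of acetylcholine follows compound addition during the same imaging run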
# M4 agonist ctr = activates rat M4 receptor in counter-screen for M1 agonists. shares compounds with M1 agonist. CHO M4/Gqi5 cells, Fluo-4 calcium fluorescence, agonist mode; actives lie on both sides. fluorescence change (max-min) at 10 µM. 1,700 tested, 9% active. AID 1741;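 active means fluorescence change differing from the plate's solvent-only control wells at 99.7% confidence in both duplicates, whether higher or lower; inconclusive means differs from solvent controls in only one of two duplicates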
# Hits are given with their value; - = inactive; ? = inconclusive; . = no result shown.
SMILES,HER2 expr 66K,HEK293 NFkB inh,M1 agonist,BAP1 inh,JNK3 blocker,M1 antagonist,M1 ag confirm,M4 agonist ctr
O=C(c1cc2nc(-c3ccccc3)cc(-c3ccccc3)n2n1)N1CCCCCC1,.,.,.,-,.,.,.,.
c1ccc(Cn2c(-c3ccco3)nc3nc4ccccc4nc32)cc1,-,-,3.7,.,-,-,?,?
O=c1oc2c3c4c(cc2c(C(F)(F)F)c1CCN1CCOCC1)CCCN4CCC3,-,.,277,-,-,-2.9,1525,1404
CCc1ccc(C2NC(=O)NC(C)=C2C(=O)OC2CCCCC2)cc1 (configuration not stated),.,.,.,-,.,.,.,.
COCCOC(=O)C1=C(C)NC(=O)NC1c1cn(-c2ccccc2)nc1-c1cccs1 (configuration not stated),-,-,10.6,-,-,-2.11,?,-
O=C(c1nn2c(c1Br)NC(c1ccccc1)CC2C(F)(F)F)N1CCCc2ccccc21 (configuration not stated),.,.,.,-,.,.,.,.
CC(C(=O)OCc1nnc(-c2ccccc2)o1)N1C(=O)c2ccccc2C1=O (configuration not stated),-,-,-2.2,.,.,-,-,-
COC(=O)CSc1nnc(CNC(=O)c2ccco2)n1-c1ccc(F)cc1,-,-,4.41,-,-,-,-,?
N#Cc1cnc2sc3ccccc3n2c1=N,-,.,-2.44,.,.,-,-,-
O=c1oc2ccccc2c2c1nnn2CCCN1CCOCC1,.,.,.,-,.,.,.,.
COc1ccc(-c2csc(NC(=O)c3ccc(S(=O)(=O)N4CCc5ccccc54)cc3)n2)cc1C,.,.,.,-,.,.,.,.
O=C(O)c1ccccc1C(=O)Nc1cc([N+](=O)[O-])ccc1F,.,.,.,-,.,.,.,.
Cc1cc(N)n(-c2nc(-c3cccnc3)nc3ccccc23)n1,-,-,5.62,-,.,-,?,-
CC(=O)N(C(C)=O)c1ncc2c([nH]c3ccccc32)c1C#N,-,-,-,-,-,-,.,.
COc1cc(NC(=O)c2cc(OC)c(OC)c(OC)c2)c(OC)cc1NC(=O)CN1CCCCC1,-,-,3.9,-,-,-,?,-
CCN=C1SC(C(=O)Nc2cccc(OCC)c2)CC(=O)N1CC (configuration not stated),-,-,7.6,-,-,-,-,-
Cc1cccc(N2C(=O)c3ccc([N+](=O)[O-])cc3C2=O)c1,.,.,.,-,.,.,.,.
O=C(CNC(=O)c1ccco1)OC(C(=O)c1ccccc1)c1ccccc1 (configuration not stated),-,-,6.7,-,-,-,-,?
CC1CCCCN1S(=O)(=O)c1ccc(C(=O)Nc2nnc(-c3ccccc3Cl)o2)cc1 (configuration not stated),-,-,-2.5,-,-,-,?,-
COc1ccc2c(c1OC)C(=O)N1c3ccccc3C(=O)N(c3ccc(F)cc3)C21 (configuration not stated),-,.,13,-,-,-,-,-
Clc1c(CSc2nc3ccccc3o2)nc2ccccn12,-,-,21,-,-,-,-,-
COc1ccc(-c2ccc(-c3noc(C4CCCCC4)n3)c(OC)n2)cc1,-,-,3.9,-,-,-,-,?
CC1CCN(CCCNC(=O)c2cc3c(=O)n(C)c4ccccc4c3n2C)CC1,-,-,-,-,-,-,.,.
Cc1ccc(C)c(NC(=O)CSc2nnnn2-c2ccccc2)c1,.,.,.,-,.,.,.,.
O=C(Nc1cccc(NC(=O)c2ccc(-c3cccc(Br)c3)o2)c1)c1ccco1,-,-,7.8,.,-,-,?,-
SMILES,HER2 expr 66K,HEK293 NFkB inh,M1 agonist,BAP1 inh,JNK3 blocker,M1 antagonist,M1 ag confirm,M4 agonist ctr
CCOC(=O)/C=C1\SCC(=O)N1CC(=O)NC1CCCCC1,-,-,-,-,-,-,.,.
Cc1cc(C)nc(NS(=O)(=O)c2ccc(NC(=O)c3ccccc3C(=O)O)cc2)n1,.,.,.,-,.,.,.,.
CCCN1Cc2cccc(C(=O)N3CCN(c4cc(Cl)ccc4C)CC3)c2C1=O,-,-,2.3,-,-,-,?,-
Cc1ccc(Cl)cc1N1CCN(C(=O)c2cc3c(=O)n(C)c4ccccc4c3n2C)CC1,-,-,7.4,-,-,-,-,-
COC(=O)c1cccc(C(=O)Nc2cnc3ccccc3c2)n1,-,-,3.74,-,-,-,-,?
Cc1ccc(Cl)cc1NC(=O)Cn1cccc1,-,-,-,-,-,-,.,.
CC(=O)Nc1ccc(S(=O)(=O)Nc2nc3ccccc3nc2Sc2nncn2C)cc1,-,-,43,.,.,-,55,-
O=C(NC1CCCCC1)C1CCN(S(=O)(=O)N2CCCCCC2)CC1,-,-,-,-,-,-,.,.
COCCCNC(=O)C1CCN(c2ncccn2)CC1,-,-,2.6,-,-,-,-,-
COc1cc(NS(=O)(=O)c2ccc(C)cc2C)cc(OC)c1OC,-,-,4.1,-,-,-,?,-
CCN(CC(=O)Nc1ccc2c(c1)OCCO2)c1nc(-c2cccnc2)nc2ccccc12,-,-,7.35,-,-,-,-28.4,?
CN1C(=O)C(O)(CC(=O)c2ccccn2)c2cc(Br)ccc21 (configuration not stated),-,-,-2.7,-,-,-,?,-
CC(=O)Nc1ccc(S(=O)(=O)N2CCCN(S(=O)(=O)c3ccc(NC(C)=O)cc3)CC2)cc1,-,-,-,-,-,-,.,.
CCOC(=O)c1ccc(Nc2nnc(C(C)(C)C)c(=O)[nH]2)cc1,-,-,3.54,.,.,-,-,-
Clc1ccc(Oc2nc(Oc3ccc(Cl)cc3)nc(N3CCOCC3)n2)cc1,-,-,.,-,-,.,.,.
C=CCNc1nc(-c2cccc([N+](=O)[O-])c2)cs1,.,.,.,-,.,.,.,.
C=CCOC(=O)C1=C(C)N(CC)C(=O)NC1c1ccc(Br)cc1 (configuration not stated),.,.,.,-,.,.,.,.
CC1CCCN(C/C(O)=C(\C#N)c2nc3ccccc3[nH]2)C1 (configuration not stated),-,-,5.4,-,-,-4.2,?,-
CCOC(=O)c1c(C)n(C)c2ccc(O)c(CN3CCN(C)CC3)c12,-,-,-,-,-,-,.,.
O=C(O)c1cccc(NC(=O)c2cccc(S(=O)(=O)N3CCCCC3)c2)c1,-,-,-,-,-,-,.,.
CCCN(S(=O)(=O)c1ccc(OCC)cc1)S(=O)(=O)c1cccs1,-,-,2.1,.,-,-,?,-
